Experimental data reported in ChEMBL document CHEMBL1141606, “7-Azaindole derivatives as potential partial nicotinic agonists” (Bioorg Med Chem Lett, 2008).
pKi: −log10 of the molar value. One block for each molecule: values may come before it. The source made the active and inactive calls. No cut-off for these calls is given here.

What was measured:
[1] = molecular target: T1, Neuronal acetylcholine receptor; alpha4/beta2 (Rattus norvegicus, UniProt P09483+P12390); test: (§1) Displacement of [3H]cytisine from alpha-4-beta-2 nAChR in rat brain membrane; format: cell membranes
T1 sequence (P09483 whole entry): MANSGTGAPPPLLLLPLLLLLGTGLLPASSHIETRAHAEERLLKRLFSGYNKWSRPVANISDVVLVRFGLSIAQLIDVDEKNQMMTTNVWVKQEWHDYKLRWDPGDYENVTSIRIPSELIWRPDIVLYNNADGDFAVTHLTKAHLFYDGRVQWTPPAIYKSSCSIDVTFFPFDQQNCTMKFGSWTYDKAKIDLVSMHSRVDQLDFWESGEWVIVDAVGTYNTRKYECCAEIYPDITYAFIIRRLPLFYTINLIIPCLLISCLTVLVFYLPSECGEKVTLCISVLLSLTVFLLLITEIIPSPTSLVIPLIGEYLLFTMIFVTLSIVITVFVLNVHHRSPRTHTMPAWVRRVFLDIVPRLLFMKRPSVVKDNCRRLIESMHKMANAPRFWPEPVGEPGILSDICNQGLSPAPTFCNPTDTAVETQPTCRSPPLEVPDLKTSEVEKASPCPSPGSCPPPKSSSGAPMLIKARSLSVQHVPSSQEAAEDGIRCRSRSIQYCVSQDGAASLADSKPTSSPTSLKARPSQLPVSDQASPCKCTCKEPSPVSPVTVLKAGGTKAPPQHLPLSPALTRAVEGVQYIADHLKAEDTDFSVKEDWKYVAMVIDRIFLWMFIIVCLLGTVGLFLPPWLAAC
T1 sequence (P12390 whole entry): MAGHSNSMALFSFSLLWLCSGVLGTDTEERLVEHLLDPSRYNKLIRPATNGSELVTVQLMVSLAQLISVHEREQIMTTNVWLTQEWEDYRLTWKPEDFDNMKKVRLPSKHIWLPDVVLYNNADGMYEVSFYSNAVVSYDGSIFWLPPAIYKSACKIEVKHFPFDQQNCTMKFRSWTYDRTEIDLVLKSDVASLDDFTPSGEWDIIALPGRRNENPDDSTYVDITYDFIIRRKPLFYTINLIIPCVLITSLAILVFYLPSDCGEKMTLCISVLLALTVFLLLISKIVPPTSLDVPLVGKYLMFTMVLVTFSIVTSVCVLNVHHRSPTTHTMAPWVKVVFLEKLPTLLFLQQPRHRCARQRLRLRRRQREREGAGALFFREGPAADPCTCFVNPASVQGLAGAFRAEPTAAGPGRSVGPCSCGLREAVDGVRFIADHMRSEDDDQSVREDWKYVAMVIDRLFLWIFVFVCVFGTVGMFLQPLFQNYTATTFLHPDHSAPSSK
In short: (§2)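 Competition binding against [3H]cytisine on rat brain membranes at a contract lab, following a published nicotinic binding protocol. Affinity reported as Ki.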

[2] = molecular target: T2, Neuronal acetylcholine receptor; alpha4/beta2 (Rattus norvegicus) (UniProt P09483+P12390); test: as §1; format: cell membranes; in short: as §2
[3] = molecular target: T1, Neuronal acetylcholine receptor; alpha4/beta2; test: Displacement of [3H]L-nicotine from alpha-4-beta-2 nAChR in rat cerebral cortex; format: tissue-based
[4] = Metabolic stability in human liver; format: ADME, tissue-based
In short: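 In vitro incubation with human liver homogenate; metabolic stability expressed as half-life (t1/2, min).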

[5] = molecular target: T2, Neuronal acetylcholine receptor; alpha4/beta2 (Rattus norvegicus); test: Agonist activity at alpha4beta2 nAChR in rat striatal membranes assessed as effect on [3H]dopamine release; format: functional; conditions: Striatum, Slice, in the assay text read “striatal slices” for “striatal membranes”
In short: (§3)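 Rat striatal slices were used for [3H]dopamine release. Test compound was added with the K+ pulse for 5 min, at 10 nM (t = 50 min) and 1 µM (t = 90 min). […] In parallel runs, mecamylamine (0.1 µM) or DHβE (1 µM) sensitivity was read as percent inhibition of evoked release.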

[6] = Oral bioavailability in rat; format: ADME, organism-based; conditions: in vivo
In short: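 Rat pharmacokinetic study with both intravenous and oral dosing; oral bioavailability (%) derived by comparing the two routes.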

[7] = molecular target: T2, Neuronal acetylcholine receptor; alpha4/beta2 (Rattus norvegicus); test: Antagonist activity at alpha-4-beta-2 nAChR in rat striatal slices assessed as blockade of nicotine-induced [3H]dopamine release at 10 uM; parameters: scale not given: the % may be the effect or the level left; conditions: Striatum, Slice
[8] = Ratio of drug level in brain to plasma in po dosed rat; format: ADME, organism-based
In short: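 Rat iv/po pharmacokinetic study. Drug levels were measured in brain (ng/g) and plasma (ng/ml) after oral administration, and the brain-plasma ratio was derived from them.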

[9] = Drug level in po dosed rat plasma; format: ADME, organism-based; parameters: route oral
In short: (§4)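 Rats dosed orally; drug concentrations at Cmax measured in brain tissue (ng/g) and in plasma (ng/ml).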

[10] = molecular target: T2, Neuronal acetylcholine receptor; alpha4/beta2 (Rattus norvegicus); test: Agonist activity at alpha-4-beta-2 nAChR in rat striatal membranes assessed as effect on [3H]dopamine release relative to nicotine; format: functional; conditions: Striatum, Slice, in the assay text read “striatal slices” for “striatal membranes”; in short: as §3
[11] = Drug level in po dosed rat brain; format: ADME, organism-based; parameters: route oral; in short: as §4

Structure (SMILES): Clc1ccc2c(C3CCCNC3)c[nH]c2n1 (configuration not stated)
pKi [1]: 5.53

Structure (SMILES): c1cnc2[nH]c(C3CCCNC3)cc2c1 (single isomer, unassigned; (-))
pKi [1]: 5.70

Structure (SMILES): Brc1ccc2cc(C[C@@H]3CCCN3)[nH]c2n1
Activity [2]: inactive

Structure (SMILES): Clc1ccc2cc(C3CCCNC3)[nH]c2n1 (single isomer, unassigned; (-))
Activity [2]: inactive

Structure (SMILES): Clc1ccc2cc(C[C@H]3CCCN3)[nH]c2n1
pKi [1]: 6.83

Structure (SMILES): Clc1ccnc2[nH]c(C3CCCNC3)cc12 (configuration not stated)
Activity [2]: inactive

Structure (SMILES): Clc1ccc2cc(C[C@@H]3CCCN3)[nH]c2n1
pKi [1]: 5.43

Structure (SMILES): Fc1ccc2cc(C[C@H]3CCCN3)[nH]c2n1
pKi [1]: 6.50

Structure (SMILES): CN1CCC[C@@H]1Cc1cc2cccnc2[nH]1
pKi [1]: 5.60

Structure (SMILES): Brc1ccc2cc(C[C@H]3CCCN3)[nH]c2n1
pKi [1]: 6.16

Structure (SMILES): c1cnc2[nH]c(C3CCCNC3)cc2c1 (single isomer, unassigned; (+))
Activity [2]: inactive

Structure (SMILES): Fc1ccc2cc(C[C@@H]3CCCN3)[nH]c2n1
pKi [1]: 5.70

Structure (SMILES): Clc1ccc2cc(C3CCCNC3)[nH]c2n1 (racemic)
Activity [2]: inactive

Structure (SMILES): CN[C@@H](C)C/C=C/c1cncc(OC)c1
pKi [3]: 7.96

Structure (SMILES): c1cnc2[nH]cc(C3CCCNC3)c2c1 (configuration not stated)
pKi [1]: 5.53

pKi [1]: 6.60
Structure (SMILES): c1cnc2[nH]c(C3CCNC3)cc2c1 (single isomer, unassigned; (-))

pKi [1]: 7.80
Structure (SMILES): c1cnc2[nH]c(C3CCNC3)cc2c1 (racemic)

pKi [1]: 5.56
Structure (SMILES): c1cnc2[nH]c(C[C@@H]3CCCN3)cc2c1

half-life [4]: 2.23 h | pKi [1]: 8.00
Structure (SMILES): Br.c1cnc2[nH]c(C3CCNC3)cc2c1 (configuration not stated)

Structure (SMILES): CN1CCC[C@H]1Cc1cc2cccnc2[nH]1
pKi [1]: 6.16

Activity [5]: Active
Structure (SMILES): c1cnc2[nH]c(C3CCNC3)cc2c1 (configuration not stated)

Structure (SMILES): Clc1ccc2cc(C3CCCNC3)[nH]c2n1 (single isomer, unassigned; (+))
pKi [1]: 5.46

Activity [2]: inactive
Structure (SMILES): COc1ccc2cc(C[C@H]3CCCN3)[nH]c2n1

Activity [5]: Active | bioavailability [6]: 11.3% | Activity [7]: 70% | half-life [4]: 4.43 h | Kp [8]: 3.7 | Cmax [9]: 120 ng/mL | Activity [10]: 62% | Cmax [11]: 280 ng/g
Structure (SMILES): c1cnc2[nH]c(C[C@H]3CCCN3)cc2c1
